{"source": "ChEMBL document CHEMBL1275447", "about": "(Antimicrob Agents Chemother, 2008)", "key": {"[1]": {"experiment": "fT>MIC in human infected with Pseudomonas aeruginosa isolate 906 at 500 mg administered as 1 hr infusion", "format": "functional"}, "[2]": {"system": "Pseudomonas aeruginosa", "experiment": "Antibacterial activity against Pseudomonas aeruginosa isolate 896 by microdilution method", "format": "functional"}, "[3]": {"experiment": "fT>MIC in human infected with Pseudomonas aeruginosa isolate 1060 at 500 mg administered as 4 hr infusion", "format": "functional"}, "[4]": {"experiment": "Cmax in Pseudomonas aeruginosa ATCC 27853 infected neutropenic ICR mouse at 500 mg administered as 1 hr infusion", "format": "ADME, organism-based", "parameters": "dose 500 mg", "conditions": "in vivo, iv"}, "[5]": {"experiment": "fT>MIC in neutropenic mouse infected with Pseudomonas aeruginosa isolate 993 at 500 mg administered as 1 hr infusion", "format": "functional", "outline": "(§1)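 Free-drug time above MIC simulated from one-compartment mouse serum PK (25.2% protein binding). The mice were cyclophosphamide-neutropenic and uranyl nitrate-renally impaired. Regimen was subcutaneous 10, 15, 2.5, 1.25, 0.5, 0.25 mg/kg at 0, 0.5, 2.5, 4, 5.5, 7 h, repeated every 8 h over 24 h.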"}, "[6]": {"experiment": "fT>MIC in human infected with Pseudomonas aeruginosa isolate 886 at 500 mg administered as 1 hr infusion", "format": "functional"}, "[7]": {"experiment": "fT>MIC in neutropenic mouse infected with Pseudomonas aeruginosa isolate 1050 at 500 mg administered as 1 hr infusion", "format": "functional", "outline": "as §1"}, "[8]": {"system": "Pseudomonas aeruginosa", "experiment": "Antibacterial activity against Pseudomonas aeruginosa isolate 936 by microdilution method", "format": "functional"}, "[9]": {"experiment": "fT>MIC in human infected with Pseudomonas aeruginosa isolate 1055 at 500 mg administered as 1 hr infusion", "format": "functional"}, "[10]": {"system": "Pseudomonas aeruginosa", "experiment": "Antibacterial activity against Pseudomonas aeruginosa isolate 886 by microdilution method", "format": "functional"}, "[11]": {"experiment": "fT>MIC in neutropenic mouse infected with Pseudomonas aeruginosa isolate 1029 at 500 mg administered as 1 hr infusion", "format": "functional"}, "[12]": {"experiment": "AUC in Pseudomonas aeruginosa ATCC 27853 infected neutropenic ICR mouse at 500 mg administered as 1 hr infusion", "format": "ADME, organism-based", "conditions": "plasma, iv"}, "[13]": {"system": "Pseudomonas aeruginosa", "experiment": "Antibacterial activity against Pseudomonas aeruginosa isolate 935 by microdilution method", "format": "functional", "outline": "(§2)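 CLSI broth microdilution in cation-adjusted Mueller-Hinton broth (20–25 mg/liter Ca, 10–12.5 mg/liter Mg). Standard inoculum 10⁵ CFU/ml, incubated in ambient air. Clinical hospital isolates.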"}, "[14]": {"system": "Pseudomonas aeruginosa", "experiment": "Antibacterial activity against Pseudomonas aeruginosa isolate 1006 by microdilution method", "format": "functional"}, "[15]": {"system": "Pseudomonas aeruginosa", "experiment": "Antibacterial activity against Pseudomonas aeruginosa isolate 1005 by microdilution method", "format": "functional", "outline": "as §2"}, "[16]": {"experiment": "Half-life in Pseudomonas aeruginosa ATCC 27853 infected neutropenic ICR mouse at 10 mg/kg, sc administered as single dose 2 hrs postinfection", "format": "ADME, organism-based", "parameters": "dose 10 mg/kg, route subcutaneous", "conditions": "in vivo", "outline": "(§3)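 Neutropenic mice (cyclophosphamide ip 150 and 100 mg/kg, 4 and 1 days before inoculation) with uranyl nitrate 5 mg/kg ip 3 days before, for renal impairment. Thigh infection with ATCC 27853 at 10⁶ CFU/ml, 0.1 ml per thigh. Single sc doses 2 h later. Intracardiac blood from 6–12 mice per time point, eight time points over 4 h. Serum assayed by HPLC (linear 0.5–40 μg/ml). One-compartment first-order fit.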"}, "[17]": {"experiment": "fT>MIC in human infected with Pseudomonas aeruginosa isolate 1052 at 500 mg administered as 1 hr infusion", "format": "functional"}, "[18]": {"system": "Pseudomonas aeruginosa", "experiment": "Antibacterial activity against Pseudomonas aeruginosa isolate 931 by microdilution method", "format": "functional", "outline": "as §2"}, "[19]": {"experiment": "Cmax in Pseudomonas aeruginosa ATCC 27853 infected neutropenic ICR mouse at 10 mg/kg, sc administered as single dose 2 hrs postinfection by HPLC", "format": "ADME, organism-based", "parameters": "dose 10 mg/kg, route subcutaneous", "conditions": "in vivo", "outline": "as §3"}, "[20]": {"experiment": "fT>MIC in human infected with Pseudomonas aeruginosa isolate 931 at 500 mg administered as 1 hr infusion", "format": "functional"}, "[21]": {"experiment": "fT>MIC in neutropenic mouse infected with Pseudomonas aeruginosa isolate 906 at 500 mg administered as 1 hr infusion", "format": "functional", "outline": "as §1"}, "[22]": {"system": "Pseudomonas aeruginosa", "experiment": "Antibacterial activity against Pseudomonas aeruginosa isolate 906 by microdilution method", "format": "functional"}, "[23]": {"system": "Pseudomonas aeruginosa", "experiment": "Antibacterial activity against Pseudomonas aeruginosa isolate 927 by microdilution method", "format": "functional"}, "[24]": {"experiment": "fT>MIC in human infected with Pseudomonas aeruginosa isolate 979 at 500 mg administered as 1 hr infusion", "format": "functional"}, "[25]": {"system": "Pseudomonas aeruginosa", "experiment": "Antibacterial activity against Pseudomonas aeruginosa isolate 931 at 4 ug/ml after 24 hrs", "format": "functional, organism-based"}, "[26]": {"experiment": "Tmax in Pseudomonas aeruginosa ATCC 27853 infected neutropenic ICR mouse at 50 mg/kg, sc administered as single dose 2 hrs postinfection by HPLC", "format": "ADME, organism-based", "parameters": "dose 50 mg/kg, route subcutaneous", "conditions": "in vivo", "outline": "as §3"}, "[27]": {"system": "Pseudomonas aeruginosa", "experiment": "Antibacterial activity against Pseudomonas aeruginosa isolate 1036 by microdilution method", "format": "functional"}, "[28]": {"experiment": "AUC in healthy human at 500 mg administered as 1 hr infusion", "format": "ADME, organism-based", "conditions": "plasma, iv"}, "[29]": {"system": "Pseudomonas aeruginosa", "experiment": "Antibacterial activity against Pseudomonas aeruginosa isolate 979 by microdilution method", "format": "functional"}, "[30]": {"experiment": "fT>MIC in human infected with Pseudomonas aeruginosa isolate 1062 at 500 mg administered as 1 hr infusion", "format": "functional"}, "[31]": {"experiment": "Cmax in Pseudomonas aeruginosa ATCC 27853 infected neutropenic ICR mouse at 50 mg/kg, sc administered as single dose 2 hrs postinfection by HPLC", "format": "ADME, organism-based", "parameters": "dose 50 mg/kg, route subcutaneous", "conditions": "in vivo", "outline": "as §3"}, "[32]": {"experiment": "Tmax in Pseudomonas aeruginosa ATCC 27853 infected neutropenic ICR mouse at 10 mg/kg, sc administered as single dose 2 hrs postinfection by HPLC", "format": "ADME, organism-based", "parameters": "dose 10 mg/kg, route subcutaneous", "conditions": "in vivo", "outline": "as §3"}, "[33]": {"experiment": "fT>MIC in human infected with Pseudomonas aeruginosa isolate 988 at 500 mg administered as 1 hr infusion", "format": "functional"}, "[34]": {"system": "Pseudomonas aeruginosa", "experiment": "Antibacterial activity against Pseudomonas aeruginosa isolate 1058 by microdilution method", "format": "functional"}, "[35]": {"experiment": "Elimination rate constant in Pseudomonas aeruginosa ATCC 27853 infected neutropenic ICR mouse at 10 mg/kg, sc administered as single dose 2 hrs postinfection", "format": "ADME, organism-based", "parameters": "dose 10 mg/kg, route subcutaneous", "conditions": "in vivo", "outline": "as §3"}, "[36]": {"experiment": "fT>MIC in human infected with Pseudomonas aeruginosa isolate 968 at 500 mg administered as 4 hr infusion", "format": "functional"}, "[37]": {"experiment": "fT>MIC in neutropenic mouse infected with Pseudomonas aeruginosa isolate 1058 at 500 mg administered as 1 hr infusion", "format": "functional", "outline": "as §1"}, "[38]": {"experiment": "fT>MIC in neutropenic mouse infected with Pseudomonas aeruginosa isolate 968 at 500 mg administered as 4 hr infusion", "format": "functional", "outline": "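Mouse fT>MIC was modelled with first-order one-compartment serum PK and 25.2% binding. Mice were neutropenic (cyclophosphamide) with uranyl nitrate renal impairment. Subcutaneous doses were 5.5, 2.25, 4.5, 4.5, 4.5, 4.5, 0.75, 0.375 mg/kg at 0, 0.5, 1.5, 2.5, 3.5, 4.5, 6, 7.5 h per 8-h interval over 24 h.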"}, "[39]": {"experiment": "Clearance in Pseudomonas aeruginosa ATCC 27853 infected neutropenic ICR mouse at 150 mg/kg, sc administered as single dose 2 hrs postinfection", "format": "ADME, organism-based", "parameters": "dose 150 mg/kg, route subcutaneous", "conditions": "in vivo", "outline": "as §3"}, "[40]": {"experiment": "fT>MIC in neutropenic mouse infected with Pseudomonas aeruginosa isolate 1005 at 500 mg administered as 4 hr infusion", "format": "functional"}, "[41]": {"system": "Pseudomonas aeruginosa", "experiment": "Antibacterial activity against Pseudomonas aeruginosa isolate 968 by microdilution method", "format": "functional"}, "[42]": {"experiment": "fT>MIC in human infected with Pseudomonas aeruginosa isolate 869 at 500 mg administered as 1 hr infusion", "format": "functional"}}, "note": "The source made the active and inactive calls. The calls are words filed in the database; no cut-off is given here."}
{"compound": "C[C@@H](O)[C@H]1C(=O)N2C(C(=O)O)=C(S[C@@H]3CN[C@H](CNS(N)(=O)=O)C3)[C@H](C)[C@H]12", "note": "[DORIPENEM]", "values": [{"measurement": "fT>MIC", "setting": "[1]", "value": 40, "unit": "%"}, {"measurement": "MIC", "setting": "[2]", "value": 8, "unit": "µg/mL"}, {"measurement": "fT>MIC", "setting": "[3]", "value": 55, "unit": "%"}, {"measurement": "Cmax", "setting": "[4]", "value": 28400, "unit": "ng/mL"}, {"measurement": "fT>MIC", "setting": "[5]", "value": 100, "unit": "%"}, {"measurement": "fT>MIC", "setting": "[6]", "value": 90, "unit": "%"}, {"measurement": "fT>MIC", "setting": "[7]", "value": 30, "unit": "%"}, {"measurement": "MIC", "setting": "[8]", "value": 8, "unit": "µg/mL"}, {"measurement": "fT>MIC", "setting": "[9]", "value": 72.5, "unit": "%"}, {"measurement": "MIC", "setting": "[10]", "value": 0.25, "unit": "µg/mL"}, {"measurement": "fT>MIC", "setting": "[11]", "value": 100, "unit": "%"}, {"measurement": "AUC at 1 h", "setting": "[12]", "value": 37600, "unit": "ng·h/mL"}, {"measurement": "MIC", "setting": "[13]", "value": 1, "unit": "µg/mL"}, {"measurement": "MIC", "setting": "[14]", "value": 8, "unit": "µg/mL"}, {"measurement": "MIC", "setting": "[15]", "value": 1, "unit": "µg/mL"}, {"measurement": "half-life", "setting": "[16]", "value": 24.6, "unit": "min"}, {"measurement": "fT>MIC", "setting": "[17]", "value": 55, "unit": "%"}, {"measurement": "MIC", "setting": "[18]", "value": 4, "unit": "µg/mL"}, {"measurement": "Cmax", "setting": "[19]", "value": 16300, "unit": "ng/mL"}, {"measurement": "fT>MIC", "setting": "[20]", "value": 27.5, "unit": "%"}, {"measurement": "fT>MIC", "setting": "[21]", "value": 42.5, "unit": "%"}, {"measurement": "MIC", "setting": "[22]", "value": 2, "unit": "µg/mL"}, {"measurement": "MIC", "setting": "[23]", "value": 16, "unit": "µg/mL"}, {"measurement": "fT>MIC", "setting": "[24]", "value": 40, "unit": "%"}, {"measurement": "Activity", "setting": "[25]", "value": "inactive"}, {"measurement": "Tmax", "setting": "[26]", "value": 22.8, "unit": "min"}, {"measurement": "MIC", "setting": "[27]", "value": 2, "unit": "µg/mL"}, {"measurement": "AUC at 1 h", "setting": "[28]", "value": 32600, "unit": "ng·h/mL"}, {"measurement": "MIC", "setting": "[29]", "value": 2, "unit": "µg/mL"}, {"measurement": "fT>MIC", "setting": "[30]", "value": 72.5, "unit": "%"}, {"measurement": "Cmax", "setting": "[31]", "value": 59700, "unit": "ng/mL"}, {"measurement": "Tmax", "setting": "[32]", "value": 15, "unit": "min"}, {"measurement": "fT>MIC", "setting": "[33]", "value": 17.5, "unit": "%"}, {"measurement": "MIC", "setting": "[34]", "value": 2, "unit": "µg/mL"}, {"measurement": "k el at 2 h", "setting": "[35]", "value": 0.000467, "unit": "s⁻¹"}, {"measurement": "fT>MIC", "setting": "[36]", "value": 0, "unit": "%"}, {"measurement": "fT>MIC", "setting": "[37]", "value": 42.5, "unit": "%"}, {"measurement": "fT>MIC", "setting": "[38]", "value": 0, "unit": "%"}, {"measurement": "CL/F", "setting": "[39]", "value": 14.2, "unit": "mL/min/kg"}, {"measurement": "fT>MIC", "setting": "[40]", "value": 82.5, "unit": "%"}, {"measurement": "MIC", "setting": "[41]", "value": 16, "unit": "µg/mL"}, {"measurement": "fT>MIC", "setting": "[42]", "value": 90, "unit": "%"}]}
